# Sampled rows, rich in hits. Any-hit rate of the full collection: about 3.8%.
# Hep lipid drop: modulators of hepatic lipid droplet formation; AML12 mouse hepatocytes, oleate lipid droplets, BODIPY imaging; inhibition, % at 6.5 µM; 240,000 tested, 0.4% active; AID 1656;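 active = lipid droplet intensity inhibited by at least 50%, with more than 500 cells counted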
#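 Technique: fluorescence imaging, 20x objective, two fields per well / Assay system: AML12 hepatocytes (mouse) / Measure: % inhibition of lipid droplet signal / Doses: 6.5 µM single-point dosing / Incubation: overnight exposure / Reagent: 100 µM oleic acid challenge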
# HSF-1 act: increases HSF-1 driven luciferase reporter signal | 300,000 tested, 1.7% active | NIH3T3-HGL HSF-1 luciferase reporter, MG132, 8 h; 100% = twice DMSO control signal | AID 504408 | activation, % at 9 µM;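 active = mean replicate activation of at least 50% with a set share of replicates each reaching 50%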;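 note: 0% = median of the neutral control wells and 100% = twice that signal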
# HSP90 refold inh: HSP90 refolding inhibition in rabbit reticulocyte lysate. luciferase refolding luminescence, 3 h. inhibition, % at 5.6 µM. 290,000 tested, 0.91% active;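 active = inhibition above the screen-wide mean plus 3 SD, computed separately per campaign, cut at about 16% in these data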;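 note: 0% = DMSO wells and 100% = 60 µM geldanamycin wells; inhibitors lower the luminescence because luciferase stays unfolded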
# HSF1 inhib: HSF1 inhibition; NIH3T3-HGL HSE-luciferase, MG132-induced, luminescence 8 h; stronger effect = lower value; activity change, negative = inhibition, % at 7.5 µM (by protocol); 300,000 tested, 0.77% active;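 active = more than half of replicate wells show activity change below -50%, luminescence cut by over half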;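 note: luciferase reports HSF-1 transcriptional activity via heat shock element; 0% = median of DMSO wells and -100% = zero luminescence signal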
# NS3 helicase inh: blocks Hepatitis C virus NS3 helicase unwinding | NS3 helicase DNA unwinding, Cy5 molecular beacon fluorescence | inhibition, % at 10.9 µM | 290,000 tested, 0.56% active | AID 1800;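 active = inhibition above the mean of all tested compounds plus 3 SD, set per campaign, cut at about 35% in these data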;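 note: 0% = DMSO wells and 100% = thioflavine S control wells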
#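 Assay system: hepatitis C virus NS3 helicase domain fragment enzyme. Also added: annealed dual-labelled DNA beacon duplex, ATP-started. Timing: 1 h reaction at 25 °C, ATP-initiated. Technique: Cy5 fluorescence at 0 and 60 min, beacon hairpin quenching. Evaluation: % inhibition of unwinding. Replication: one well per compound.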
# Numbers without * were called inactive; / = not tested or not shown.
SMILES,Hep lipid drop,HSF-1 act,HSP90 refold inh,HSF1 inhib,NS3 helicase inh
CC1CC(C)(C)CC2(C1)NC(=O)N(CC(=O)Nc1ccc(N3CCCCC3)cc1)C2=O (centres undefined),-5.8,-18.2,-4.2,4.5,-6.0
COC(=O)c1c(C)oc2ccc(N(C(=O)Oc3ccccc3)S(=O)(=O)c3ccc(Cl)c([N+](=O)[O-])c3)cc12,-1.7,72.0*,-5.8,60.0,7.8
CCOC(=O)c1cnc(SCCc2ccccc2)nc1N,/,88.5*,6.7,53.6,-6.7
COc1cc(CN2CCN(c3cccc(C)c3C)CC2)cc(OC)c1O,-11.8,-73.7,-0.5,-64.6*,-4.1
CCCCN(C(=O)COc1ccc(C)cc1OC)c1c(N)n(CCC)c(=O)[nH]c1=O,-1.0,-76.8,5.3,-69.1*,10.2
CC1=C/C(=N\NC(=O)c2cccs2)CC(C)(C)C1,42.0,62.2*,-2.0,53.7,-10.8
COc1cccc(/C=C(\C#N)c2nc3ccccc3[nH]2)c1OCC(=O)O,-2.3,-70.9,3.8,-64.2*,9.2
O=C(COc1ccc(Cl)cc1)NCCN1CCCCC1,-6.7,-63.9,0.1,-55.5*,3.1
COc1cccc(NC(=O)CNC(=O)[C@@H]2Cc3ccccc3CN2C(=O)OC(C)(C)C)c1,4.6,1.4,-1.4,2.7,0.0
CCOc1ccc(NC(=O)CN(C)C(=O)c2cc(S(=O)(=O)N3CCCCC3)ccc2C)cc1OCC,/,-6.6,/,-3.3,/
Cc1ccsc1/C=N/NC(=O)CO,1.3,5.7,3.4,-6.8,0.3
CC(C)CNC(=O)C1Nc2ccc(C(F)(F)F)cc2C2C=CCC12 (centres undefined),/,-40.3,/,-22.2,/
Cc1ccc(C2=NN(C(=O)CCl)C(c3cccs3)C2)o1 (centres undefined),-21.5,58.4*,0.2,31.0,7.1
CCCc1c(C(=O)N/N=C/c2ccccc2C(F)(F)F)nnn1-c1nonc1N,-0.1,-10.7,1.9,0.1,1.4
Cn1nnnc1SCc1nc2scc(-c3ccccc3)c2c(=O)[nH]1,-20.0,-9.1,3.2,-1.0,-12.6
CC1(C)CC(=O)C(CCC(=O)c2ccccc2)C(C)(C)N1 (centres undefined),/,-88.7,1.1,-85.9*,-1.3
Cc1sc(NC(=O)c2ccc(F)cc2)c(CN2CCCCCC2)c1C,-1.3,56.5*,-1.0,38.5,-7.9
CC(=O)Nc1cccc(-c2csc(Nc3ncccn3)n2)c1,2.9,48.4,-5.3,33.1,1.3
CCCCn1c(NS(=O)(=O)c2ccccc2)c(S(=O)(=O)c2ccc(C)cc2)c2nc3ccccc3nc21,18.0,30.8,16.2*,0.1,12.6
COc1cccc(C(=O)CC(=O)C(=O)Nc2cc(OC)ccc2OC)c1,/,-1.8,-6.0,6.6,30.2
CCOC(=O)c1ccccc1Nc1cn(C(C)=O)c2ccccc12,-0.4,17.0,5.9,-0.9,-2.4
O=C(COC(=O)Cn1cnc2ccccc21)Nc1cccc(S(=O)(=O)N2CCOCC2)c1,3.5,-6.1,0.2,-2.9,-4.6
COc1cccc(/C=C2/SC(=S)N(CCC(=O)N3CCOCC3)C2=O)c1,1.0,0.8,-3.6,4.4,3.6
O=[N+]([O-])c1ccc(Sc2cccc[n+]2[O-])c2nonc12,-200.1,/,23.7*,-8.5,14.4
Cc1cc(NC(=O)CSc2nnc3ccccn23)no1,0.0,-14.1,-0.6,-6.7,-4.7
SMILES,Hep lipid drop,HSF-1 act,HSP90 refold inh,HSF1 inhib,NS3 helicase inh
COc1ccc(NC(=O)CCS(=O)(=O)c2cccc3nonc23)cc1Cl,-15.0,7.3,4.3,-6.0,-8.0
CC(C)[C@H](NC(=O)[C@@H]1Cc2ccccc2CN1C(=O)OC(C)(C)C)C(=O)NC1CCCC1,-1.7,10.9,6.2,10.8,1.3
N#C/C(=C\c1ccccn1)c1nc2ccccc2s1,-7.5,82.7*,-0.2,77.2,5.1
Cc1ccnc(NC(=O)c2cccc(S(=O)(=O)N3CCCc4ccccc43)c2)c1,/,7.5,/,7.3,/
c1ccc(CCNc2nc(-c3ccccn3)cs2)cc1,-0.3,53.5*,0.0,32.3,7.6
CCc1cc(CN2CCOCC2)c(NC(=O)c2ccccc2)s1,0.8,46.5,-0.6,19.8,12.5
O=[N+]([O-])c1ccccc1NCCNc1ncc(C(F)(F)F)cc1Cl,12.9,45.4,0.0,44.1,2.6
Cc1ccc(NC(=O)CN(C)C(=O)Cn2ncc(Cl)c(Cl)c2=O)cc1,-26.1,52.2*,0.3,29.2,6.5
Brc1ccc(/C=N/Nc2nc3ccccc3o2)cc1,/,63.2*,1.8,20.4,-13.0
Cc1ccc(C)c(-n2c(CNC(=O)c3ccco3)nnc2SCC(=O)N2CCc3ccccc32)c1,/,57.9*,0.6,10.6,2.1
CCOC(=O)CN1CC23C=CC(O2)C(C(=O)NC2CCCC2)C3C1=O (centres undefined),-0.8,-16.8,-3.0,-6.5,-1.2
CCCC(=O)NC1=C(Cl)C(=O)c2ccccc2C1=O,/,90.8*,/,90.8*,/
Cc1nn(-c2nc3ccccc3[nH]2)c(N)c1-c1ccccc1,-0.1,71.4*,-0.4,44.8,-8.9
CC(C)(C)C(=O)NCC12C=CC(O1)C1C(=O)N(c3ccccc3)C(=O)C12 (centres undefined),4.3,203.1*,1.7,183.7,13.4
CCOC(=O)c1c(C)[nH]c(C)c1S(=O)(=O)N1CCN(c2cccc(C)c2)C(C)C1 (centres undefined),-13.9,86.6*,-1.6,40.1,32.1
CC(C)c1ccc(/C=C2\C(=O)N(CCN3CCOCC3)C(=S)N2C)cc1,2.2,66.3*,1.2,24.0,10.3
Cc1nnc(N/N=C/c2cccc(C(F)(F)F)c2)n1N,/,32.1,-2.9,24.2,-0.7
COc1ccc(C2CC(c3ccc4ccccc4c3OC(C)=O)=NN2C(C)=O)cc1 (centres undefined),17.8,93.7*,6.4,56.4,-14.0
CCCCOc1ccc(C(=O)O)cc1,3.1,-12.3,1.4,-6.3,-1.3
COc1ccc(NC(=O)CCC2COc3ccccc3O2)c(OC)c1 (centres undefined),12.9,9.4,0.1,0.8,-3.5
COc1cc(/C=C/C(=O)N2CCOCC2)ccc1OCc1ccccc1,1.5,74.8*,-6.4,46.3,-4.4
COc1cc(/C=C(\C#N)c2nc3ccc(C)cc3[nH]2)cc([N+](=O)[O-])c1O,4.7,/,0.6,/,4.5
O=C1CC(NS(=O)(=O)c2cccs2)CN1c1ccccc1 (centres undefined),/,-7.4,/,-8.6,/
Cc1ccc(C(=O)NC(=S)NCc2ccccc2)cc1Br,/,-0.9,/,-2.7,/
CCOC(=O)c1cccc(NC(=O)Nc2ccc(OCC)cc2)c1,-9.3,16.4,2.7,-3.3,2.8
COc1ccc(-c2nnc(Nc3nc4c(OC)cccc4s3)o2)cc1,/,5.7,1.5,-3.5,6.4
Cc1ccc(C)c(-n2c(-c3ccc(Br)cc3)csc2=NC(=O)c2ccccc2F)c1,4.6,-6.8,2.6,-9.8,-12.1
CN(N=Nc1ccc([N+](=O)[O-])cc1)c1ccccc1,-1.8,74.3*,-4.2,44.1,-2.6

# Assay outcomes from PubChem BioAssay.
